The text below walks through data of ChEMBL document CHEMBL1151198, “A new antimalarial quassinoid from Simaba orinocensis” (J Nat Prod, 2004).

In brackets after ≈: the same amount, converted by molar mass. Activity calls are given as the source filed them. No cut-off for these calls is given here. A value given as a limit tells only on which side of the number the result lay.

For data set [1], the system named is HeLa. In words: Inhibition of protein synthesis in human HeLa cells assessed as translation at 2 uM by [35S]methionine metabolic labeling study. The class given is functional. Set-up: scale not given: the % may be the effect or the level left.
Data set [2] deals with Intercellular adhesion molecule (ICAM-1), Integrin alpha-L/beta-2 (Homo sapiens) (UniProt P20701+P05362+P05107). In words: Inhibition of LFA1/ICAM1-mediated HL60 cell aggregation. The following applies: HL-60. Type of data set: cell-based. Summed up:
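Primary screen for LFA-1/ICAM-1-mediated cell aggregation run together with an XTT cell-proliferation read-out. Aggregation potency is reported as a minimum inhibitory concentration in µg/mL.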

Data set [3] has as its system HeLa. In words: Inhibition of translation in human HeLa cells at 2 uM by 35S-methionine metabolic labeling study. Type of data set: functional, cell-based.
The test system of the next data set is CHO. Put plainly: Cytotoxicity against CHO cells transfected with ICAM1 by MTT assay. The note with it: Cricetulus griseus. The class given is cell-based. The method in brief: (§1)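 MTT viability assay, run on CHO-ICAM-1 cells and, separately, on RAW 264.7 cells. IC50 in µg/mL, mean ± SEM of three determinations.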
(Formazan colour is commonly taken as a measure of viable cells.)

For data set [4], the system named is Plasmodium falciparum. Put plainly: Antimalarial activity against chloroquine-sensitive Plasmodium falciparum D6 by LDH assay. The class given is functional, organism-based.
The subject of data set [5] is RAW264.7. Put plainly: Inhibition of iNOS production in LPS-activated mouse RAW264.7 cells after 20 hrs. The note with it: RAW264.7, 20 h. Type of data set: functional, cell-based. Summed up: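 iNOS assay in RAW 264.7 cells, with L-NMMA, APDC and dexamethasone as reference inhibitors. IC50 in µg/mL, mean ± SEM of three determinations.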
Data set [6] can be described thus: Inhibition of protein biosynthesis in mouse Krebs cells assessed as renilla luciferase activity at 0.4 uM after 1 hr by translation assay relative to control. Type of data set: functional. Summed up:
(§2)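 In vitro Krebs cell-extract translation system with firefly and Renilla luciferase read-outs, reported as average relative luciferase values. Compounds were tested at fixed concentrations (0.4–10 µM). DMSO (0.5%) served as vehicle control.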

Data set [7] can be described thus: Inhibition of protein biosynthesis in mouse Krebs cells assessed as firefly luciferase activity at 2 uM after 1 hr by translation assay relative to control. Type of data set: functional. Summed up:
(§3)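 In vitro Krebs cell translation system read by firefly and renilla luciferase. Compounds at 10 or 2 µM; anisomycin 10 µM as reference and 0.5% DMSO as vehicle control. Values are average luciferase activity relative to control.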

Data set [8] concerns HeLa. Put plainly: Inhibition of translation in human HeLa cells at 0.4 uM by 35S-methionine metabolic labeling study. Type of data set: functional, cell-based.
Data set [9] can be described thus: Specific index, ratio of IC50 for human HL60 cells to MIC for LFA1/ICAM1. The class given is functional, HL-60. Summed up: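 Index calculated as XTT-assay IC50 (µg/mL) divided by the MIC from the LFA-1/ICAM-1-mediated aggregation primary screen (µg/mL). XTT IC50 values are given as mean ± SEM of three determinations.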
Data set [10] in a line: Inhibition of protein biosynthesis in mouse Krebs cells assessed as renilla luciferase activity at 2 uM after 1 hr by translation assay relative to control. Type of data set: functional. The method in brief:
as §3

Data set [11] concerns the target Intercellular adhesion molecule (ICAM-1), Integrin alpha-L/beta-2 (Homo sapiens, UniProt P05107+P05362+P20701). In words: Inhibition of LFA1/ICAM1-mediated adhesion of HL60 cells to CHO-ICAM1 cells. Type of data set: cell-based, HL-60. The method in brief: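 Secondary LFA-1/ICAM-1-mediated adhesion assay using HL-60 cells and CHO-ICAM-1 cells, with cytochalasin B as standard. IC50 in µg/mL, mean ± SEM of three determinations.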

Another data set has as its system SK-OV-3. In words: Cytotoxicity against human SKOV3 cells after 48 hrs by neutral red staining. Type of data set: functional, cell-based. The note with it: SK-OV-3, 48 h. Summed up: (§4)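 Human tumour lines: SK-MEL (malignant melanoma), KB (epidermal carcinoma), BT-549 (ductal carcinoma) and SK-OV-3 (ovary carcinoma). Compounds tested up to a maximum of 10 µg/mL, with doxorubicin as reference. IC50 given in µg/mL as mean ± SEM of three determinations.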

The next data set concerns KB. In words: Cytotoxicity against human KB cells after 48 hrs by neutral red staining. Type of data set: functional, cell-based. Summed up:
as §4

For the next data set, the system named is Leishmania donovani. Put plainly: Antileishmanial activity against Leishmania donovani promastigotes after 48 hrs by alamar blue assay. The class given is functional, organism-based. (In general: Resazurin is reduced to fluorescent resorufin, in cell work by metabolically active cells.)
Data set [12] relates to RAW264.7. Put plainly: Cytotoxicity against mouse RAW264.7 cells after 2 days by MTT assay. Type of data set: cell-based. The note with it: RAW264.7, 48 h. Summed up: as §1
For another data set, the system named is BT-549. In words: Cytotoxicity against human BT549 cells after 48 hrs by neutral red staining. Type of data set: functional, cell-based. The note with it: BT-549, 48 h. The method in brief: as §4
The test system of data set [13] is HeLa. Put plainly: Inhibition of protein synthesis in human HeLa cells at 2 uM by [35S]methionine metabolic labeling study. Type of data set: functional.
Data set [14] in a line: Selectivity index, ratio of IC50 for african green monkey (Cercopithecus aethiops) Vero cells to IC50 for chloroquine-resistant Plasmodium falciparum W2. The class given is toxicity, cell-based. The following applies: read-out: Ratio IC50.
Data set [15] can be described thus: Selectivity index, ratio of IC50 for african green monkey (Cercopithecus aethiops) Vero cells to IC50 for chloroquine-sensitive Plasmodium falciparum D6. The note with it: read-out: Ratio IC50. Type of data set: toxicity, cell-based.
Data set [16] is described as follows: Inhibition of protein biosynthesis in mouse Krebs cells assessed as firefly luciferase activity at 0.4 uM after 1 hr by translation assay relative to control. The class given is functional. The method in brief: as §2
The test system of a further data set is SK-MEL. In words: Cytotoxicity against human SK-MEL cells after 48 hrs by neutral red staining. The class given is functional, cell-based. The method in brief: as §4
In a further data set the test system is Vero. Put plainly: Cytotoxicity against african green monkey kidney Vero cells. The class given is cell-based. The following applies: Chlorocebus sabaeus.
For a further data set, the system named is HL-60. In words: Cytotoxicity against human HL60 cells by XTT assay. Type of data set: cell-based. Summed up: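 XTT proliferation read-out combined with the primary assay for inhibitors of LFA-1/ICAM-1-mediated cell aggregation. IC50 in µg/mL, mean ± SEM of three determinations.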
The subject of data set [17] is Plasmodium falciparum. In words: Antimalarial activity against chloroquine-resistant Plasmodium falciparum W2 by LDH assay. The class given is functional, organism-based.
Data set [18] concerns HeLa. Put plainly: Inhibition of protein synthesis in human HeLa cells assessed as translation at 10 uM by [35S]methionine metabolic labeling study. Type of data set: functional. On the set-up: scale not given: the % may be the effect or the level left.
A short description of data set [19]: Inhibition of protein biosynthesis in mouse Krebs cells assessed as firefly luciferase activity at 10 uM after 1 hr by translation assay relative to control. The class given is functional. Summed up:
as §3

Data set [20] is described as follows: Inhibition of protein biosynthesis in mouse Krebs cells assessed as renilla luciferase activity at 10 uM after 1 hr by translation assay relative to control. Type of data set: functional. Summed up: as §3
Data set [21] relates to HeLa. In words: Inhibition of translation in human HeLa cells at 10 uM by 35S-methionine metabolic labeling study. The class given is functional, cell-based.
The test system of data set [22] is HeLa. In words: Inhibition of protein synthesis in human HeLa cells at 10 uM by [35S]methionine metabolic labeling study. The class given is functional.

Chain of Intercellular adhesion molecule (ICAM-1), Integrin alpha-L/beta-2 (P20701 whole entry): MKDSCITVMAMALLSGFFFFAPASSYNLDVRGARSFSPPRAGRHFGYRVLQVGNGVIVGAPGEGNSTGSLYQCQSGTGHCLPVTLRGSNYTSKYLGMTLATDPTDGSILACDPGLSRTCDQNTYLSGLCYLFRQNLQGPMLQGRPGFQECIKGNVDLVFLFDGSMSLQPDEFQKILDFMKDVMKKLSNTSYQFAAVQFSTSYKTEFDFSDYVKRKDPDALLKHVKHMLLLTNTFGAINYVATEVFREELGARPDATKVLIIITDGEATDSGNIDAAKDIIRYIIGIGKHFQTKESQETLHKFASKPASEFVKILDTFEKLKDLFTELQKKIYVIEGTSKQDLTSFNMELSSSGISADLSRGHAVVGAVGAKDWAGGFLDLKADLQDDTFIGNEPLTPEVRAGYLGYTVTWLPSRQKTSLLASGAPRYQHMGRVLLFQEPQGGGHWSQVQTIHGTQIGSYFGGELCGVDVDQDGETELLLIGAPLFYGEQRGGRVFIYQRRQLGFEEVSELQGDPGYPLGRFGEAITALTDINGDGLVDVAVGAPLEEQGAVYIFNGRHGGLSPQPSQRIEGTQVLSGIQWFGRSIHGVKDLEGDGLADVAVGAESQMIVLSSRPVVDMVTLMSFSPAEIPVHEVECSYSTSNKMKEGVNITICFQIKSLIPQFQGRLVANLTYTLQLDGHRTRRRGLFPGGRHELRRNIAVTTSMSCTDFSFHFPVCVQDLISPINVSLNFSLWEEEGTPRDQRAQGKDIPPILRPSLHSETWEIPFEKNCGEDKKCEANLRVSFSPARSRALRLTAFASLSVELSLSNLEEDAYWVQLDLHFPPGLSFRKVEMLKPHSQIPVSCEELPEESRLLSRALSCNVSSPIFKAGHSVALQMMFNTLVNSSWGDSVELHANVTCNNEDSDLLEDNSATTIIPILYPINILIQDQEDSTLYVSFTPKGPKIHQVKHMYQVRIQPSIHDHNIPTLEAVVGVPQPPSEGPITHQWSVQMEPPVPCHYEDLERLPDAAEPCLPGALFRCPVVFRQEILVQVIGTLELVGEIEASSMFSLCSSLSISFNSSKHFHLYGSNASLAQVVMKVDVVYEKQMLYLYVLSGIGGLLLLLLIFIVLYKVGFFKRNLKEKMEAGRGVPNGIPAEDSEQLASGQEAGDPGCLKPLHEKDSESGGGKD
Chain of Intercellular adhesion molecule (ICAM-1), Integrin alpha-L/beta-2 (P05362 whole entry): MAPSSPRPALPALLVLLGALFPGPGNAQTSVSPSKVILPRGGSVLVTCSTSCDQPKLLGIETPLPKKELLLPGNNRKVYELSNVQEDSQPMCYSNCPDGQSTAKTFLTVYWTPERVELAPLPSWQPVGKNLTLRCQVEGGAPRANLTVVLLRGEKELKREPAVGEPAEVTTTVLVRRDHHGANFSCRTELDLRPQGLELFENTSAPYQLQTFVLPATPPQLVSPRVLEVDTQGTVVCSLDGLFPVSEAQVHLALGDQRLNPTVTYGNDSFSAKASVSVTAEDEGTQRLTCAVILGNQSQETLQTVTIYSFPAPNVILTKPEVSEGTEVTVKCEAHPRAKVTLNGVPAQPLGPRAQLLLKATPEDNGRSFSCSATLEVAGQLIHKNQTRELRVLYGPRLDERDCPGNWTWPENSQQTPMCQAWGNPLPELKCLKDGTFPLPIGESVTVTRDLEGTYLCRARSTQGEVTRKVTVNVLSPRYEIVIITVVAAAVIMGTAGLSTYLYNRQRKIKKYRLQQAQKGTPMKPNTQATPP
Chain of Intercellular adhesion molecule (ICAM-1), Integrin alpha-L/beta-2 (P05107 whole entry): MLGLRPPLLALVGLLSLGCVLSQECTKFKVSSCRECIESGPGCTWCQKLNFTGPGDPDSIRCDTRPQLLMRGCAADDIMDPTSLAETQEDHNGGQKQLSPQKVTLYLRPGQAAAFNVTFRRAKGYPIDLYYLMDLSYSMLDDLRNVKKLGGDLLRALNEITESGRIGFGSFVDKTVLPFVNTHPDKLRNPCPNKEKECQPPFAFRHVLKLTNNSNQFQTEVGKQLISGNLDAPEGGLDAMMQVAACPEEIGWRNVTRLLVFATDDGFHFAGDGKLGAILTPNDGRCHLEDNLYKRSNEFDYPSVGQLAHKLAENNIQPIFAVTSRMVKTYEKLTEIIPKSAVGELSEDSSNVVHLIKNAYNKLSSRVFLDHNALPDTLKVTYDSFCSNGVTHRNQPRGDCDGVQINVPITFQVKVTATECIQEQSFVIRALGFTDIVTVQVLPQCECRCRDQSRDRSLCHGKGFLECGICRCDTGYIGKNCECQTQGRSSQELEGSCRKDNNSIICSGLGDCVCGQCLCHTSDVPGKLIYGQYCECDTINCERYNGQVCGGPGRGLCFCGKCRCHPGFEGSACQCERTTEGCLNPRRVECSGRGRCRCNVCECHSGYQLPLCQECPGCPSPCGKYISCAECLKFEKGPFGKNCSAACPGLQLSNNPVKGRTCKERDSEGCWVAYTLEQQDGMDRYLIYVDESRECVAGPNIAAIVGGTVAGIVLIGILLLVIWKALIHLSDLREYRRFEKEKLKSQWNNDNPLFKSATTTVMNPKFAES

One may read the IC50 as the concentration that inhibits the measured activity by half. In general, IC90 refers to the concentration at which the effect reaches the 90% level. By inhibition is commonly meant how much of the control response was suppressed. Take `CC[C@@H](C)C(=O)O[C@H]1C(=O)O[C@@H]2C[C@H]3C(C)=CC(=O)[C@@H](O)[C@]3(C)[C@H]3[C@@H](O)[C@H](O)[C@]4(C)OC[C@]32[C@@H]14` [SIMALIKALACTONE D]: the Activity turned out to be 1.5% in the data set with HeLa [1]; 0.25 in [6]; 0.05 in data set [7]; 0.09 in [10]; 0.17 in data set [16]. Besides, the MIC in data set [2] was determined as 0.01 µg/mL (≈ 0.0209 µM). Also, the outcome in the data set on HeLa [3] and in the data set on HeLa [8] was Active. Besides, the IC50 is 0.032 µg/mL (≈ 0.0669 µM) with CHO; 0.003 µg/mL (≈ 0.00627 µM) with Plasmodium falciparum [4]; 0.76 µg/mL (≈ 1.59 µM) in the data set on RAW264.7 [5]; > 52.2 µM in [11]; 0.3 µg/mL (≈ 0.627 µM) in the data set on SK-OV-3; 1 µg/mL (≈ 2.09 µM) in the data set with KB. The 50% inhibitory concentration (IC50) in the data set with Leishmania donovani was 0.035 µg/mL (≈ 0.0731 µM); in the data set on RAW264.7 [12], 0.08 µg/mL (≈ 0.167 µM); in the data set on BT-549 it was 0.3 µg/mL (≈ 0.627 µM); in the data set with SK-MEL it was 0.28 µg/mL (≈ 0.585 µM); with Vero, 2.3 µg/mL (≈ 4.81 µM); in the data set on HL-60, 0.025 µg/mL (≈ 0.0522 µM). Also, in the data set on Plasmodium falciparum [17], half-maximal inhibition (IC50) required 0.00367 µg/mL (≈ 0.00767 µM). In addition, the Ratio in data set [9] came out at 2.5. Further, the IC90 in the data set on Leishmania donovani is 0.2 µg/mL (≈ 0.418 µM). The same compound had an inhibition at 2 µM in the data set with HeLa [13] of 98.5%. In addition, the selectivity ratio is 613 in data set [14] and 750 in data set [15].

As for `COc1ccc(C[C@H]2NC[C@H](O)[C@H]2OC(C)=O)cc1` [ANISOMYCIN], the Activity is recorded as 0% with HeLa [18], <0.01 in data set [19] and <0.01 in [20]. The outcome with HeLa [21] was Active. Moreover, in the data set with HeLa [22], the inhibition at 10 µM is 98.5%.
